ChEMBL document CHEMBL3817745, “Structure-Activity Relationship for the 4(3H)-Quinazolinone Antibacterials” (J Med Chem, 2016)
Converted amounts (≈) assume the structure as drawn.

Legend:
Format in all cases: functional
Klebsiella pneumoniae = test: Antibacterial activity against Klebsiella pneumoniae ATCC 700603 incubated for 16 to 20 hrs by microdilution method
Summary of the method: (§1)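 CLSI broth microdilution. 2-fold serial dilutions were made in cation-adjusted Mueller–Hinton broth, with 5% lysed horse blood added for Streptococcus strains, in triplicate. Inoculum 5×10^5 CFU/mL. Plates incubated 36 °C for 16–20 h. MIC taken as the lowest concentration visibly inhibiting growth.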

Staphylococcus aureus = test: Antibacterial activity against methicillin-susceptible Staphylococcus aureus ATCC 29213 incubated for 16 to 20 hrs by microdilution method
Enterococcus faecium = test: Antibacterial activity against Enterococcus faecium NCTC 7171 incubated for 16 to 20 hrs by microdilution method; summary of the method: as §1
Escherichia coli = test: Antibacterial activity against Escherichia coli ATCC 25922 incubated for 16 to 20 hrs by microdilution method; summary of the method: as §1
Acinetobacter baumannii = test: Antibacterial activity against Acinetobacter baumannii ATCC 17961 incubated for 16 to 20 hrs by microdilution method; summary of the method: as §1
Pseudomonas aeruginosa = test: Antibacterial activity against Pseudomonas aeruginosa […] incubated for 16 to 20 hrs by microdilution method; summary of the method: as §1
Klebsiella aerogenes = test: Antibacterial activity against Enterobacter aerogenes ATCC 35029 incubated for 16 to 20 hrs by microdilution method; summary of the method: as §1

Structure (SMILES)	MIC (Klebsiella pneumoniae) [µg/mL]	MIC (Staphylococcus aureus) [µg/mL]	MIC (Enterococcus faecium) [µg/mL]	MIC (Escherichia coli) [µg/mL]	MIC (Acinetobacter baumannii) [µg/mL]	MIC (Pseudomonas aeruginosa) [µg/mL]	MIC (Klebsiella aerogenes) [µg/mL]
C#Cc1ccc(/C=C/c2nc3ccccc3c(=O)n2-c2cccc(O)c2)cc1	≥ 16	0.003 (≈ 0.00823 µM)	≥ 8	≥ 16	≥ 16	≥ 16	≥ 16
Nc1ccc(/C=C/c2nc3ccccc3c(=O)n2-c2cccc(O)c2)cc1	≥ 16	16 (≈ 45 µM)	≥ 8	≥ 16	≥ 16	≥ 16	≥ 16
O=c1c2ccccc2nc(/C=C/c2ccc(C(F)(F)F)cc2)n1-c1cccc(O)c1	≥ 16	128 (≈ 313 µM)	≥ 8	≥ 16	≥ 16	≥ 16	≥ 16
O=c1c2ccccc2nc(CCc2ccccc2)n1-c1cccc(O)c1	≥ 16	0.06 (≈ 0.175 µM)	≥ 8	≥ 16	≥ 16	≥ 16	≥ 16
O=c1c2ccccc2nc(/C=C/c2ccc(Cl)cc2)n1-c1cccc(O)c1	≥ 16	0.125 (≈ 0.333 µM)	≥ 8	≥ 16	≥ 16	≥ 16	≥ 16
Cc1ccc(-c2nc3ccccc3c(=O)n2-c2cccc(O)c2)cc1	≥ 16	128 (≈ 390 µM)	≥ 8	≥ 16	≥ 16	≥ 16	≥ 16
O=c1c2ccccc2nc(/C=C/c2ccccc2[N+](=O)[O-])n1-c1cccc(O)c1	≥ 16	128 (≈ 332 µM)	≥ 8	≥ 16	≥ 16	≥ 16	≥ 16
O=c1c2ccccc2nc(/C=C/c2ccc(O)cc2)n1-c1cccc(O)c1	≥ 16	> 128	≥ 8	≥ 16	≥ 16	≥ 16	≥ 16
O=c1c2ccccc2nc(/C=C/c2ccco2)n1-c1cccc(O)c1	≥ 16	128 (≈ 387 µM)	≥ 8	≥ 16	≥ 16	≥ 16	≥ 16
O=c1c2ccccc2nc(/C=C/c2ccc([N+](=O)[O-])cc2)n1-c1cccc(O)c1	≥ 16		≥ 8	≥ 16	≥ 16	≥ 16	≥ 16
N#Cc1ccc(/C=C/c2nc3cc(N)ccc3c(=O)n2-c2cccc(C(=O)O)c2)cc1	≥ 16		≥ 8	≥ 16	≥ 16	≥ 16	≥ 16
N#Cc1ccc(/C=C/c2nc3ccncc3c(=O)n2-c2cccc(C(=O)O)c2)cc1	≥ 16		≥ 8	≥ 16	≥ 16	≥ 16	≥ 16
O=c1c2ccccc2nc(/C=C/c2ccc([N+](=O)[O-])cc2)n1-c1ccc(O)cc1	≥ 16		≥ 8	≥ 16	≥ 16	≥ 16	≥ 16
O=C(O)c1cccc(-n2c(/C=C/c3ccc(C#CCO)cc3)nc3ccccc3c2=O)c1	≥ 16		≥ 8	≥ 16	≥ 16	≥ 16	≥ 16
CC(=O)OCc1cccc(-n2c(/C=C/c3ccc(C#N)cc3)nc3ccccc3c2=O)c1	≥ 16		≥ 8	≥ 16	≥ 16	≥ 16	≥ 16
CS(=O)(=O)c1ccc(/C=C/c2nc3ccccc3c(=O)n2-c2cccc(C(=O)O)c2)cc1	≥ 16		≥ 8	≥ 16	≥ 16	≥ 16	≥ 16
COc1ncccc1CNc1cccc(-n2c(/C=C/c3ccc(C#N)cc3)nc3ccccc3c2=O)c1	≥ 16		≥ 8	≥ 16	≥ 16	≥ 16	≥ 16
CC(=O)OCC#Cc1ccc(/C=C/c2nc3ccccc3c(=O)n2-c2cccc(C(=O)O)c2)cc1	≥ 16		≥ 8	≥ 16	≥ 16	≥ 16	≥ 16
NC(=O)c1cccc(-n2c(/C=C/c3ccc(F)cc3)nc3ccccc3c2=O)c1	≥ 16		≥ 8	≥ 16	≥ 16	≥ 16	≥ 16
N#Cc1ccc(/C=C/c2nc3ccccc3c(=O)n2-c2cccc([N+](=O)[O-])c2)cc1	≥ 16		≥ 8	≥ 16	≥ 16	≥ 16	≥ 16
O=C(O)c1cccc(-n2c(/C=C/c3ccc(F)c(F)c3)nc3ccccc3c2=O)c1	≥ 16		≥ 8	≥ 16	≥ 16	≥ 16	≥ 16
O=c1c2cc(O)ccc2nc(/C=C/c2ccc(F)cc2)n1-c1cccc(O)c1	≥ 16		≥ 8	≥ 16	≥ 16	≥ 16	≥ 16
N#Cc1ccc(/C=C/c2nc3ccncc3c(=O)n2-c2cccc(O)c2)cc1	≥ 16		≥ 8	≥ 16	≥ 16	≥ 16	≥ 16
NC(=O)c1cccc(-n2c(/C=C/c3ccc(Cl)cc3)nc3ccncc3c2=O)c1	≥ 16		≥ 8	≥ 16	≥ 16	≥ 16	≥ 16
CC(=O)Oc1cccc(-n2c(/C=C/c3ccc([N+](=O)[O-])cc3)nc3ccccc3c2=O)c1	≥ 16		≥ 8	≥ 16	≥ 16	≥ 16	≥ 16
O=c1c2cnccc2nc(/C=C/c2ccc(F)cc2)n1-c1cccc(O)c1	≥ 16		≥ 8	≥ 16	≥ 16	≥ 16	≥ 16
O=C(O)c1cccc(-n2c(/C=C/c3ccc(F)cc3)nc3ccncc3c2=O)c1	≥ 16		≥ 8	≥ 16	≥ 16	≥ 16	≥ 16
O=c1c2ccccc2nc(/C=C/c2ccc([N+](=O)[O-])cc2)n1-c1ccccc1O	≥ 16		≥ 8	≥ 16	≥ 16	≥ 16	≥ 16
Cc1ccc(/C=C/c2nc3ccccc3c(=O)n2-c2cccc(O)c2)cc1	≥ 16		≥ 8	≥ 16	≥ 16	≥ 16	≥ 16
N#Cc1ccc(/C=C/c2nc3ccccc3c(=O)n2-c2cc[nH]n2)cc1	≥ 16		≥ 8	≥ 16	≥ 16	≥ 16	≥ 16
